From PubChem
TCR-CD3 inh – inhibitors of human TCR-CD3 interaction. TAMRA-labeled TCR probe fluorescence, biochemical. inhibition, % at 9.4 µM. actives 0.37% (n = 360,000);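 also: recombinant mutant TCR 2C K166C tagged with TAMRA read by polarization; 0% = receptor in buffer alone and 100% = receptor with positive control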
PRMT1 FP inh – blocks human protein arginine methyltransferase 1; Q99873; recombinant PRMT1, activity-based probe fluorescence polarization; inhibition, % at 2.79 µM; actives 1.3% (n = 370,000); AID 652257;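 active = inhibition above about 21% made by adding two undisclosed values, limit read from the data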
Target sequence (Q99873 whole entry, looked up): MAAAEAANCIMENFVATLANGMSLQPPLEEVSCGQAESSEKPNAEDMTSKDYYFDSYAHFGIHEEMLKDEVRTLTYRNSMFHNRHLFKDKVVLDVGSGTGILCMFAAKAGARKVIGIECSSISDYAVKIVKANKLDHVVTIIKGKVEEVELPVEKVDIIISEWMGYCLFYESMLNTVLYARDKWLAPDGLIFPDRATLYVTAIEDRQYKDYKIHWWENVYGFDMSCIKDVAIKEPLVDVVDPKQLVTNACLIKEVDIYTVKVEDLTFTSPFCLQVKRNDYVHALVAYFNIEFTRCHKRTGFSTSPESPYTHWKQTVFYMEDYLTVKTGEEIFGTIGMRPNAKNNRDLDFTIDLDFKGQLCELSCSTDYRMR
rCAG binder – binds r(CAG) RNA repeats; r(CAG) RNA repeat, TO-PRO-1 dye displacement fluorescence; inhibition, % at 3 µM; actives 1.3% (n = 370,000); AID 651821;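 active = inhibition above the plate cutoff, the mean of all test compounds on that plate plus 3 SD, cut at about 35% in these data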;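 also: 0% = DMSO alone and 100% = 100 µM mitoxantrone as full dye displacement; higher means more dye released from RNA so lower well fluorescence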
SIAE inh – human SIAE inhibition, primary screen. SIAE FP-Rh probe binding, fluorescence polarization. inhibition, % at 9.66 µM. actives 0.69% (n = 370,000). AID 1053197;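 active = inhibition above a cutoff: mean of compounds within the control limits plus 3 SD of those, cut at about 17% in these data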;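 also: 0% = plate median of compound wells and 100% = probe without SIAE protein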
ABHD4 inh – inhibits mouse alpha/beta hydrolase domain 4; Q8VD66; purified mABHD4, FP-Rh probe fluorescence polarization; inhibition, % at 8.92 µM; actives 0.54% (n = 370,000); AID 720543;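 active = inhibition exceeding the mean over every tested compound plus 3 SD, cut at about 30% in these data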;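 also: 0% = plate median of compound wells and 100% = S159A mutant with DMSO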
Target sequence (Q8VD66 whole entry, looked up, the tested form may be a part): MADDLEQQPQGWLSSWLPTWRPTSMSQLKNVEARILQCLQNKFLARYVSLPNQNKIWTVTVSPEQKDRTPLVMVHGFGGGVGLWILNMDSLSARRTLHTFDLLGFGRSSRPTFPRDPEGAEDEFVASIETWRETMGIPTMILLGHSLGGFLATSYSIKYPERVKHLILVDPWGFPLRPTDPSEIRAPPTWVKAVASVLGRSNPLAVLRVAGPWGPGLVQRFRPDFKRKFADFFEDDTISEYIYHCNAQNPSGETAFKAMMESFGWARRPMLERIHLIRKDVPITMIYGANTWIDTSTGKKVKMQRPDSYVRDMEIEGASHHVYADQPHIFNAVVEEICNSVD
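Assay system: wild-type mouse ABHD4 protein; compound: single nominal dose of 8.92 µM, 0.89% DMSO final; schedule: 45 min + 60 min at 25 °C; measured by: FP readout, ex 525 nm / em 598 nm; evaluation: % inhibition of FP-Rh probe binding versus controls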
HTRA1 inhibitor – inhibitors of human serine peptidase HTRA1; Q92743; inhibition, % at 5.96 µM; actives 0.5% (n = 340,000); AID 504803; recombinant HTRA1, FP-rhodamine activity-based probe, fluorescence polarization; in the data active = inhibition above about 36%;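 also: 0% = enzyme with DMSO and 100% = wells lacking enzyme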
HTRA1 inh conf – confirmation of human HTRA1 inhibitors. shares compounds with HTRA1 inhibitor. actives 66% (n = 1,600). AID 540248. inhibition, % at 5.96 µM. recombinant HTRA1, FP-rhodamine activity-based probe, fluorescence polarization;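 active = mean inhibition over three repeats above a set limit taken from the earlier primary screen, cut at about 37% in these data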;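 also: 0% = HTRA1 with DMSO and 100% = wells lacking HTRA1; inhibitors block probe binding so polarization drops and inhibition rises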
BSA probe FL – counter-screen for TCR-CD3 interaction inhibitors: BSA probe. shares compounds with TCR-CD3 inh. TAMRA-labeled BSA probe fluorescence counterscreen. inhibition, % at 9.4 µM. actives 10% (n = 1,200). AID 652035; in the data active = inhibition above about 23%;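 also: 0% = buffer low control and 100% = reference high control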
TCR-CD3 inh conf – confirmation of human TCR-CD3 interaction inhibitors; shares compounds with TCR-CD3 inh; TAMRA-labeled TCR probe fluorescence binding assay; inhibition, % at 9.4 µM; actives 48% (n = 1,200)
rCAG bind conf – r(CAG) RNA repeat binding, confirmation. TO-PRO-1 dye displacement fluorescence. shares compounds with rCAG binder. inhibition, % at 3 µM. actives 70% (n = 4,300);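 active = inhibition above a per-plate cutoff, the mean inhibition of sample wells plus 3 SD, cut at about 35% in these data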;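 also: loss of TO-PRO-1 fluorescence as compound displaces dye from 1x1 AA loop RNA; 0% = DMSO only wells and 100% = 100 µM mitoxantrone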
DNA CAG counter – counter-screen for rCAG RNA binders: DNA CAG dye complex inhibitors. inhibition, % at 3 µM. shares compounds with rCAG binder. AID 652068. d(CAG) DNA oligo TO-PRO-1 dye displacement, fluorescence. actives 94% (n = 4,300);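 active = inhibition above its plate's cutoff, the mean test-well inhibition plus 3 SD, cut at about 4.8% in these data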;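 also: 0% = DNA dye mix with DMSO and 100% = 100 µM mitoxantrone; hits displace the dye from DNA and so lower well fluorescence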
ABHD4 confirm – confirmation of mouse ABHD4 inhibitors; actives 55% (n = 1,800); shares compounds with ABHD4 inh; inhibition, % at 8.92 µM; purified mABHD4, FP-Rh probe fluorescence polarization;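 active = mean inhibition across replicates above the hit cutoff set in the primary screen, cut at about 30% in these data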;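 also: 0% = wild-type ABHD4 with DMSO and 100% = catalytically dead S159A mutant with DMSO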
* hit, by the source's call; / = no result given. Sampled rows, rich in hits. Any-hit rate of the full collection: about 3.5%. Rule as the data show it, unless noted: active = inhibition above about 19%; inactive = the rest.

SMILES | TCR-CD3 inh | PRMT1 FP inh | rCAG binder | SIAE inh | ABHD4 inh | HTRA1 inhibitor | HTRA1 inh conf | ABHD4 confirm | others
O=c1[nH]nc(CNc2ccc(O)cc2)c2ccccc12 | 89* | 25* | 6 | 79* | 82* | 85* | 9 | 37* | BSA probe FL=12;TCR-CD3 inh conf=12
C[C@H](O)[C@@H]1CN2CCc3c([nH]c4cccc(-c5ccc6c(c5)OCO6)c34)[C@@H]2C[C@@H]1N(C)C(=O)c1ccco1 | / | 3 | 8 | 2 | 3 | / | / | /
O=C(O)c1ccc(N=Nc2c(O)ccc3ncccc23)cc1 | -14 | 3 | 7 | 1 | 73* | 39* | 29 | 80*
CN(c1ccc(OCC(=O)OCC(=O)Nc2ccccc2)cc1)S(=O)(=O)c1ccc(F)cc1 | 0 | 2 | 0 | -5 | 2 | -14 | / | /
FC(F)(F)c1ccc2c(c1)C1C=CCC1C(c1ccncc1)N2 (stereo not drawn) | -19 | 8 | 44* | 10 | 39* | 52* | 59* | 13 | rCAG bind conf=3;DNA CAG counter=2
O=[N+]([O-])c1cc2no[n+]([O-])c2cc1N1CCCCC1 | 15 | 2 | 44* | 11 | 55* | 77* | 32 | 51* | rCAG bind conf=7;DNA CAG counter=3
CN(C)c1ccc(NC2=C(Cl)C(=O)c3ccccc3C2=O)cc1 | -3 | 10 | 3 | 10 | 43* | 63* | 58* | 54*
O=C(CS(=O)CC(=O)Nc1ccccc1-c1ccccc1)Nc1ccc(F)cc1 (stereo not drawn) | 1 | 6 | -4 | -3 | -10 | 4 | / | /
Oc1c(N=Nc2ccccn2)ccc2ccccc12 | 7 | -3 | 10 | 5 | 35* | 51* | 38* | 25
COc1cc(NC(=O)c2ccc(F)cc2)c(OC)cc1NC(=O)CN1CCOCC1 | 6 | -3 | -4 | 0 | -4 | 4 | / | /
O=C(CN1CCCc2ccccc21)NCc1ccccc1F | / | 2 | 5 | 2 | 6 | / | / | /
C=CCN1C(=O)[C@H](CC(=O)NCCCOCCCC)[C@@]2(C(=O)OCC)CCCC=C12 | / | -8 | 8 | -1 | -1 | / | / | /
CNc1ccc(Br)cc(C(=O)/C=C/c2ccc3c(c2)OCO3)c1=O | 18 | 25* | 33 | 11 | 40* | 44* | 13 | 44*
Cc1ccc(S(=O)(=O)N2CCCC(C(=O)NCc3ccco3)C2)cc1 (stereo not drawn) | / | 0 | 2 | 1 | 1 | / | / | /
CC1=NN(c2nc(-c3ccc(C#N)cc3)cs2)C(=O)C1 | 1 | 5 | 20 | 4 | -3 | / | / | /
CCCC(=O)C1=C(c2ccccc2)C(C#N)(C#N)C(C#N)=C1N | 1 | 18 | 32 | 13 | 38* | 38* | 55* | 22
Cc1nc2[nH]c(=S)[nH]c2c(=O)[nH]1 | 2 | 1 | -1 | 13 | 4 | 5 | / | /
N#C/C(=C\c1ccc(O)c(O)c1)C(=O)NCCCc1ccccc1 | 2 | 1 | 22 | 14 | 34* | 66* | 77* | 52*
Cc1ccnc(Nc2nc(-c3ccc(O)c(O)c3)cs2)c1 | 10 | 3 | 34 | 16 | 42* | 74* | 85* | 47*
O=Cc1cc(N=Nc2ccccc2Cl)ccc1O | 5 | 2 | 13 | 10 | 30* | 38* | 54* | 35*
CCOC(=O)[C@@]12CCCC3=C1N(CCC3)C(=O)[C@H]2CC(=O)N1CCCCC1 | / | -2 | -3 | 4 | -2 | / | / | /
Cc1nnc(SCC2=C(C(=O)O)N3C(=O)C(NC(=O)Cn4cnnn4)C3SC2)s1 (stereo not drawn) | 6 | 12 | 6 | 14 | -3 | 5 | / | /
Cc1cccc(NC(=S)NCc2ccc3c(c2)cc(C)n3C)c1C | -9 | 8 | 10 | 4 | 30* | 50* | -1 | -16
Fc1cccc(Cl)c1CNc1ccc(N2CCCC2)cc1 | 5 | 6 | 10 | 11 | 32* | 47* | 32 | 49*
O=C(NCc1ccccn1)C1Nc2ccc(C(F)(F)F)cc2C2C=CCC12 (stereo not drawn) | -6 | 10 | 28 | 16 | 32* | 45* | 4 | 4
SMILES | TCR-CD3 inh | PRMT1 FP inh | rCAG binder | SIAE inh | ABHD4 inh | HTRA1 inhibitor | HTRA1 inh conf | ABHD4 confirm | others
Cc1ccc(NC2=C/C(=N/S(=O)(=O)c3cccs3)c3ccccc3C2=O)cc1 | 10 | -4 | 18 | 11 | 16 | 14 | / | /
Cc1cccc2c(N=Nc3ccc(S(=O)(=O)Nc4cccc(Cl)c4)cc3[N+](=O)[O-])c(O)[nH]c12 | 3 | 1 | 24 | 3 | 43* | 37* | 28 | -43
CCCCCCCCCCOC(=O)Cn1c(COc2cccc(C)c2)[n+](C)c2ccccc21 | 2 | -2 | 3 | 2 | 32* | 38* | 33 | 38*
Oc1ccc(-c2csc(Nc3ccccn3)n2)cc1O | 15 | 6 | 26 | 13 | 31* | 64* | 80* | 40*
COC(=O)[C@]12C[C@H](CC(=O)NCc3ccccc3)C(=O)N(CCc3ccc(OC)c(OC)c3)C1=C[C@H](C1CCCC1)O[C@@H]2C | / | 0 | 6 | 0 | -2 | / | / | /
Cc1cc(SCC(=O)c2ccc(O)c(O)c2)nc2ccccc12 | 29* | 24* | 35* | 16 | 39* | 54* | 69* | 20 | BSA probe FL=-11;TCR-CD3 inh conf=24*;rCAG bind conf=54*;DNA CAG counter=23*
C[C@@H]1CCCN1c1cccc2c1S(=O)(=O)N1CC[C@H](C1)O2 | / | 0 | 5 | 3 | 3 | / | / | /
O=C(CSc1n[nH]c(-c2ccccc2)n1)c1ccc(O)c(O)c1 | 9 | 15 | 13 | 11 | 34* | 72* | 66* | 13
CC(=O)NC(C)C(=O)N1CCCC1C(=O)N1CCCC1C(=O)NC(C)C(=O)NC1C(=O)NC(CC(C)C)C(=O)NC2CCCCNC(=O)CCC(C(=O)NC(Cc3ccc(O)cc3)C(=O)O)NC(=O)C3CCC(=O)OCC(NC(=O)C4CCCN4C(=O)C(Cc4c[nH]c5ccccc45)NC2=O)C(=O)NC(CC(=O)OC1C)C(=O)NC(Cc1c[nH]c2ccccc12)C(=O)N3 (stereo not drawn) | / | -1 | 18 | 1 | -6 | / | / | /
